Experiments:
Adenosine receptor A2a [1] = target: T1, Adenosine receptor A2a (Homo sapiens, UniProt P29274); experiment: Antagonist activity at human adenosine receptor A2a expressed in CHO cell membranes assessed as inhibition of NECA-induced cAMP accumulation measured as NECA EC50 at 7 uM incubated for 15 mins in presence of [3H]cAMP by liquid scintillation counting (Rvb = 77 nM)
Adenosine receptor A2a [2] = target: T1, Adenosine receptor A2a; experiment: Antagonist activity at human adenosine receptor A2a expressed in CHO cell membranes assessed as inhibition of NECA-induced cAMP accumulation measured as NECA EC50 at 5 uM incubated for 15 mins in presence of [3H]cAMP by liquid scintillation counting (Rvb = 68 nM)
Method in brief: (§1)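 Stably transfected CHO cells (human A2A or A2B) grown in DMEM-F12 with 10% FCS at 37 °C, 5% CO2. The cells were seeded at 200,000/well, washed after 24 h and held 2 h in HBSS (pH 7.3) with 1 U/ml adenosine deaminase. Ro20-1724 was added to 40 µM final for 15 min, then NECA dilutions ± one fixed test concentration in 2.5% DMSO, in duplicate.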

Adenosine receptor A2b = target: T2, Adenosine receptor A2b (Homo sapiens, UniProt P29275); experiment: Antagonist activity at human adenosine receptor A2b expressed in CHO cell membranes assessed as inhibition of NECA-induced cAMP accumulation measured as NECA EC50 at 2 uM incubated for 15 mins in presence of [3H]cAMP by liquid scintillation counting (Rvb = 73 nM); method in brief: as §1
T2 sequence (P29275 whole entry): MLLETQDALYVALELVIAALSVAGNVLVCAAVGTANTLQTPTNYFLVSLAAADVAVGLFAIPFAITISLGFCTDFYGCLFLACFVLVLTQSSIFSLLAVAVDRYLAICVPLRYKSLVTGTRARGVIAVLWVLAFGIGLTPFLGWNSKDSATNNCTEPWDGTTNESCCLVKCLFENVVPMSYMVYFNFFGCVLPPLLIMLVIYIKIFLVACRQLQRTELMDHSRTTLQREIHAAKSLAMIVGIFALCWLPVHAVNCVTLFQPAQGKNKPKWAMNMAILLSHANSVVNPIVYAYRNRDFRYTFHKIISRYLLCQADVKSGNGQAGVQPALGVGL

T1 sequence (P29274 whole entry): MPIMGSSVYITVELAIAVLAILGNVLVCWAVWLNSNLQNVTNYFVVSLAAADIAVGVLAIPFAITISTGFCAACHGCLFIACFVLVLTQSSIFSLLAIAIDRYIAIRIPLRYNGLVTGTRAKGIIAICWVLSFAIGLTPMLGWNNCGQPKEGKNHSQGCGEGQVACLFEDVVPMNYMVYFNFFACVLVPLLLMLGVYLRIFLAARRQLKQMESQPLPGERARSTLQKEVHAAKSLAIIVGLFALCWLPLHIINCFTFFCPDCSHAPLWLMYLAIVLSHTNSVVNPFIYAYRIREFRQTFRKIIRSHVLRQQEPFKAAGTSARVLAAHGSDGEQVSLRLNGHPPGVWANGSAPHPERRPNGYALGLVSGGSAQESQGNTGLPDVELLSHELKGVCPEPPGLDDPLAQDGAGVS

Cn1c(=O)c2c(nc3n2CCCN3CCc2ccc(O)cc2)n(C)c1=O [9-(4-hydroxyphenethyl)-1,3-dimethyl-6,7,8,9-tetrahydropyrimido[1,2-a]purine-2,4(1H,3H)-dione]
EC50 (Adenosine receptor A2a [1]): 302 nM

CCN(CC)CCOc1ccc(CCN2CCCn3c2nc2c3c(=O)n(C)c(=O)n2C)cc1
EC50 (Adenosine receptor A2a [2]): 460 nM

CCCCn1c(=O)c2c(nc3n2CCCN3CCc2ccc(OCCN(CC)CC)cc2)n(CCCC)c1=O
EC50 (Adenosine receptor A2b): 335 nM
